Data: ChEMBL document CHEMBL3797186, “Single Residue Substitutions That Confer Voltage-Gated Sodium Ion Channel Subtype Selectivity in the NaV1.7 Inhibitory Peptide GpTx-1” (J Med Chem, 2016)
Positions of bridges follow the written chain, without caps; N, C: chain ends. Residues, ends and D or L forms follow the SMILES beside them.

Target: Sodium channel protein type 5 subunit alpha (Homo sapiens, UniProt Q14524)
Assay: Inhibition of human Nav1.5 expressed in HEK293 cells assessed as inward peak current by ion-works quattro patch clamp electrophysiology method
Type: cell-based
Outline: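 Stable HEK293 line expressing human NaV1.5, recorded by population patch clamp on the IonWorks Quattro.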

Sodium channel protein type 5 subunit alpha, sequence (Q14524 whole entry): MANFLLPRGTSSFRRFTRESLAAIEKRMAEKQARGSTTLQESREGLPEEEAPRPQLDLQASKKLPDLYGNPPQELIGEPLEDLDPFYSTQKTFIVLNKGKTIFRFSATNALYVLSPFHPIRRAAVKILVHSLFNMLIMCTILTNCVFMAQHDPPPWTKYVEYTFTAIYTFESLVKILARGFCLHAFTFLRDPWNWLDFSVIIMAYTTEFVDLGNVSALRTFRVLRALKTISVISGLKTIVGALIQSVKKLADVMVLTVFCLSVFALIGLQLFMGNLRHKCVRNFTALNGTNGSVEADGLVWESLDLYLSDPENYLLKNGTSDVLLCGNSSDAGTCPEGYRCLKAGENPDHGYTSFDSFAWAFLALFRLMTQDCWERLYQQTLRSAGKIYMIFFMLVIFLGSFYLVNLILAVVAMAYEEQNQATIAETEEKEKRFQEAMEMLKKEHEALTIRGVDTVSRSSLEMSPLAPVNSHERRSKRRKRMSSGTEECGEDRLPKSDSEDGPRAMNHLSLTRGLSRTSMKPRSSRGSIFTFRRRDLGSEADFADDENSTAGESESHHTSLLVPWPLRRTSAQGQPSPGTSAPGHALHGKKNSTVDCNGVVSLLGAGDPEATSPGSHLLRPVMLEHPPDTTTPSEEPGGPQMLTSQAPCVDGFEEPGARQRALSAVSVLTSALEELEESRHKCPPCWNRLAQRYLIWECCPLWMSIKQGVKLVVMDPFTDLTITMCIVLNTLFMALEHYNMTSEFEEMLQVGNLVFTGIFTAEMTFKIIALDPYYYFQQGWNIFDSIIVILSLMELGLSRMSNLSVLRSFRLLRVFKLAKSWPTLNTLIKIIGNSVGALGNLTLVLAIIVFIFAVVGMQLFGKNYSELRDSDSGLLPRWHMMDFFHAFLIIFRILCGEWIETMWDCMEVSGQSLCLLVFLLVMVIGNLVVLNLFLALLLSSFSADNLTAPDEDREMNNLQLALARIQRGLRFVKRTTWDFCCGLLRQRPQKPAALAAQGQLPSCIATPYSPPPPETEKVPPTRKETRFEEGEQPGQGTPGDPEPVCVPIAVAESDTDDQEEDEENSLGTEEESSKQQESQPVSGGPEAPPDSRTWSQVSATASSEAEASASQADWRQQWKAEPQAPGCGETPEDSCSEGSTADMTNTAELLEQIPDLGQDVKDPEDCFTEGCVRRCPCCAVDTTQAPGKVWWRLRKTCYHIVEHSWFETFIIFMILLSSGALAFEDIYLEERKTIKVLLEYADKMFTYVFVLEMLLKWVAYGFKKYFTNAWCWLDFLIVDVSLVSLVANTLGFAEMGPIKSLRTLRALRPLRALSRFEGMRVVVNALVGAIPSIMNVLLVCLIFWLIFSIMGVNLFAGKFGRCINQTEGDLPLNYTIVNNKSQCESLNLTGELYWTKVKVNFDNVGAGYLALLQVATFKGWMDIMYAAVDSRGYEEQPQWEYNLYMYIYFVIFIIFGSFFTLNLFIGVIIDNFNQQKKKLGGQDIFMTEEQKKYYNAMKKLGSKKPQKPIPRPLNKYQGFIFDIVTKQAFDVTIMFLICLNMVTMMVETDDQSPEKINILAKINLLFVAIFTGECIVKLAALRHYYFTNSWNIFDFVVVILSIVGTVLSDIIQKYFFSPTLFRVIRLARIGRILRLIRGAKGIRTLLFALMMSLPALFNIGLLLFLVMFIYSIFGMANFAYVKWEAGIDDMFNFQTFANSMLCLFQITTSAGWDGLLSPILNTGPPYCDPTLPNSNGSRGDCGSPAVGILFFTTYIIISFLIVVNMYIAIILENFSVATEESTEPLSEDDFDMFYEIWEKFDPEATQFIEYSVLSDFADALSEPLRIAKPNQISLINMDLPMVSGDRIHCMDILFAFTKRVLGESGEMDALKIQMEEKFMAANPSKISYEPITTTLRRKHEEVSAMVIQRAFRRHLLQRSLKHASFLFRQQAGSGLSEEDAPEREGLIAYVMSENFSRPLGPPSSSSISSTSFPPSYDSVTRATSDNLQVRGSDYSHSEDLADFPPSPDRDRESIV

Row | SMILES | IC50 [µM]
1 | CC[C@H](C)[C@@H]1NC(=O)[C@@H]2CSSC[C@@H]3NC(=O)[C@H](C(C)C)NC(=O)[C@H](CC(C)C)NC(=O)[C@H](CC(N)=O)NC(=O)[C@@H]4CCCN4C(=O)[C@H](CCCNC(=N)N)NC(=O)[C@H](CSSC[C@H](NC(=O)[C@@H](N)CCCCN)C(=O)N[C@@H](CC(C)C)C(=O)NCC(=O)N[C@@H](Cc4ccccc4)C(=O)N[C@@H](CCSC)C(=O)N[C@@H](CCCNC(=N)N)C(=O)N[C@@H](CCCCN)C(=O)N2)NC(=O)[C@H](CSSC[C@@H](C(=O)N[C@@H](CCCCN)C(=O)N[C@@H](Cc2ccc(O)cc2)C(=O)N[C@H](C(=O)N[C@@H](Cc2ccccc2)C(N)=O)C(C)C)NC(=O)[C@H](Cc2c[nH]c4ccccc24)NC(=O)[C@H](CCCCN)NC(=O)[C@H](Cc2cnc[nH]2)NC(=O)[C@H]([C@@H](C)O)NC(=O)[C@H](CCCNC(=N)N)NC(=O)[C@H](CO)NC3=O)NC(=O)[C@H](CCCCN)NC(=O)[C@H](CC(=O)O)NC(=O)[C@H](CC(N)=O)NC(=O)[C@H](CC(=O)O)NC(=O)[C@@H]2CCCN2C1=O (H-KCLGFMRKCIPDNDKCCRPNLVCSRTHKWCKYVF-NH2; disulfide 2-17, 9-23, 16-30) | > 5
2 | CC[C@H](C)[C@@H]1NC(=O)[C@@H]2CSSC[C@@H]3NC(=O)[C@H](CCC(=O)O)NC(=O)[C@H](CC(C)C)NC(=O)[C@H](CC(N)=O)NC(=O)[C@@H]4CCCN4C(=O)[C@H](CCCNC(=N)N)NC(=O)[C@H](CSSC[C@H](NC(=O)[C@@H](N)CC(=O)O)C(=O)N[C@@H](CC(C)C)C(=O)NCC(=O)N[C@@H](Cc4ccccc4)C(=O)N[C@@H](CCSC)C(=O)N[C@@H](CCCNC(=N)N)C(=O)N[C@@H](CCCCN)C(=O)N2)NC(=O)[C@H](CSSC[C@@H](C(=O)N[C@@H](CCCCN)C(=O)N[C@@H](Cc2ccc(O)cc2)C(=O)N[C@H](C(=O)N[C@@H](Cc2ccccc2)C(N)=O)C(C)C)NC(=O)[C@H](Cc2c[nH]c4ccccc24)NC(=O)[C@H](CCCCN)NC(=O)[C@H](Cc2cnc[nH]2)NC(=O)[C@H]([C@@H](C)O)NC(=O)[C@H](CCCNC(=N)N)NC(=O)[C@H](CO)NC3=O)NC(=O)[C@H](CCCCN)NC(=O)[C@H](CC(=O)O)NC(=O)[C@H](CC(N)=O)NC(=O)[C@H](CC(=O)O)NC(=O)[C@@H]2CCCN2C1=O (H-DCLGFMRKCIPDNDKCCRPNLECSRTHKWCKYVF-NH2; disulfide 2-17, 9-23, 16-30) | > 5
3 | CC[C@H](C)[C@@H]1NC(=O)[C@@H]2CSSC[C@@H]3NC(=O)[C@H](CCCNC(=N)N)NC(=O)[C@H](CC(C)C)NC(=O)[C@H](CC(N)=O)NC(=O)[C@@H]4CCCN4C(=O)[C@H](CCCNC(=N)N)NC(=O)[C@H](CSSC[C@H](NC(=O)[C@@H](N)CC(=O)O)C(=O)N[C@@H](CC(C)C)C(=O)NCC(=O)N[C@@H](Cc4ccccc4)C(=O)N[C@@H](CCSC)C(=O)N[C@@H](CCCNC(=N)N)C(=O)N[C@@H](CCCCN)C(=O)N2)NC(=O)[C@H](CSSC[C@@H](C(=O)N[C@@H](CCCCN)C(=O)N[C@@H](Cc2ccc(O)cc2)C(=O)N[C@H](C(=O)N[C@@H](Cc2ccccc2)C(N)=O)C(C)C)NC(=O)[C@H](Cc2c[nH]c4ccccc24)NC(=O)[C@H](CCCCN)NC(=O)[C@H](Cc2cnc[nH]2)NC(=O)[C@H]([C@@H](C)O)NC(=O)[C@H](CCCNC(=N)N)NC(=O)[C@H](CO)NC3=O)NC(=O)[C@H](CCCCN)NC(=O)[C@H](CC(=O)O)NC(=O)[C@H](CC(N)=O)NC(=O)[C@H](CC(=O)O)NC(=O)[C@@H]2CCCN2C1=O (H-DCLGFMRKCIPDNDKCCRPNLRCSRTHKWCKYVF-NH2; disulfide 2-17, 9-23, 16-30) | > 5
4 | CC[C@H](C)[C@@H]1NC(=O)[C@@H]2CSSC[C@@H]3NC(=O)[C@H](C(C)C)NC(=O)[C@H](CC(C)C)NC(=O)[C@H](CC(N)=O)NC(=O)[C@@H]4CCCN4C(=O)[C@H](CCCNC(=N)N)NC(=O)[C@H](CSSC[C@H](NC(=O)[C@@H](N)CC(=O)O)C(=O)N[C@@H](CC(C)C)C(=O)NCC(=O)N[C@@H](Cc4ccccc4)C(=O)N[C@@H](CCSC)C(=O)N[C@@H](CCCNC(=N)N)C(=O)N[C@@H](CCCCN)C(=O)N2)NC(=O)[C@H](CSSC[C@@H](C(=O)N[C@@H](CCCCN)C(=O)N[C@@H](Cc2ccc(O)cc2)C(N)=O)NC(=O)[C@H](Cc2c[nH]c4ccccc24)NC(=O)[C@H](CCCCN)NC(=O)[C@H](Cc2cnc[nH]2)NC(=O)[C@H]([C@@H](C)O)NC(=O)[C@H](CCCNC(=N)N)NC(=O)[C@H](CO)NC3=O)NC(=O)[C@H](CCCCN)NC(=O)[C@H](CC(=O)O)NC(=O)[C@H](CC(N)=O)NC(=O)[C@H](CC(=O)O)NC(=O)[C@@H]2CCCN2C1=O (H-DCLGFMRKCIPDNDKCCRPNLVCSRTHKWCKY-NH2; disulfide 2-17, 9-23, 16-30) | > 5
5 | CC[C@H](C)[C@@H]1NC(=O)[C@@H]2CSSC[C@@H]3NC(=O)[C@H](C(C)C)NC(=O)[C@H](CC(C)C)NC(=O)[C@H](CC(N)=O)NC(=O)[C@@H]4CCCN4C(=O)[C@H](CCCNC(=N)N)NC(=O)[C@H](CSSC[C@H](NC(=O)[C@@H](N)CC(=O)O)C(=O)N[C@@H](CC(C)C)C(=O)N[C@@H](Cc4c[nH]c5ccccc45)C(=O)N[C@@H](Cc4ccccc4)C(=O)N[C@@H](CCSC)C(=O)N[C@@H](CCCNC(=N)N)C(=O)N[C@@H](CCCCN)C(=O)N2)NC(=O)[C@H](CSSC[C@@H](C(=O)N[C@@H](CCCCN)C(=O)N[C@@H](Cc2ccc(O)cc2)C(=O)N[C@H](C(=O)N[C@@H](Cc2ccccc2)C(N)=O)C(C)C)NC(=O)[C@H](Cc2c[nH]c4ccccc24)NC(=O)[C@H](CCCCN)NC(=O)[C@H](Cc2cnc[nH]2)NC(=O)[C@H]([C@@H](C)O)NC(=O)[C@H](CCCNC(=N)N)NC(=O)[C@H](CO)NC3=O)NC(=O)[C@H](CCCCN)NC(=O)[C@H](CC(=O)O)NC(=O)[C@H](CC(N)=O)NC(=O)[C@H](CC(=O)O)NC(=O)[C@@H]2CCCN2C1=O (H-DCLWFMRKCIPDNDKCCRPNLVCSRTHKWCKYVF-NH2; disulfide 2-17, 9-23, 16-30) | > 5
6 | CC[C@H](C)[C@@H]1NC(=O)[C@@H]2CSSC[C@@H]3NC(=O)[C@H](C(C)C)NC(=O)[C@H](CC(C)C)NC(=O)[C@H](CC(N)=O)NC(=O)[C@H](CCCNC(=N)N)NC(=O)[C@H](CCCNC(=N)N)NC(=O)[C@H](CSSC[C@H](NC(=O)[C@@H](N)CC(=O)O)C(=O)N[C@@H](CC(C)C)C(=O)NCC(=O)N[C@@H](Cc4ccccc4)C(=O)N[C@@H](CCSC)C(=O)N[C@@H](CCCNC(=N)N)C(=O)N[C@@H](CCCCN)C(=O)N2)NC(=O)[C@H](CSSC[C@@H](C(=O)N[C@@H](CCCCN)C(=O)N[C@@H](Cc2ccc(O)cc2)C(=O)N[C@H](C(=O)N[C@@H](Cc2ccccc2)C(N)=O)C(C)C)NC(=O)[C@H](Cc2c[nH]c4ccccc24)NC(=O)[C@H](CCCCN)NC(=O)[C@H](Cc2cnc[nH]2)NC(=O)[C@H]([C@@H](C)O)NC(=O)[C@H](CCCNC(=N)N)NC(=O)[C@H](CO)NC3=O)NC(=O)[C@H](CCCCN)NC(=O)[C@H](CC(=O)O)NC(=O)[C@H](CC(N)=O)NC(=O)[C@H](CC(=O)O)NC(=O)[C@@H]2CCCN2C1=O (H-DCLGFMRKCIPDNDKCCRRNLVCSRTHKWCKYVF-NH2; disulfide 2-17, 9-23, 16-30) | > 5
7 | CC[C@H](C)[C@@H]1NC(=O)[C@@H]2CSSC[C@@H]3NC(=O)[C@H](C(C)C)NC(=O)[C@H](CC(C)C)NC(=O)[C@H](CC(N)=O)NC(=O)[C@@H]4CCCN4C(=O)[C@H](CCCNC(=N)N)NC(=O)[C@H](CSSC[C@H](NC(=O)[C@@H](N)CC(=O)O)C(=O)N[C@@H](CC(C)C)C(=O)NCC(=O)N[C@@H](Cc4ccccc4)C(=O)N[C@@H](CCSC)C(=O)N[C@@H](CCCNC(=N)N)C(=O)N[C@@H](CCCCN)C(=O)N2)NC(=O)[C@H](CSSC[C@@H](C(=O)N[C@@H](CCCCN)C(=O)N[C@@H](Cc2ccc(O)cc2)C(=O)N[C@H](C(=O)N[C@@H](Cc2ccccc2)C(N)=O)C(C)C)NC(=O)[C@H](Cc2c[nH]c4ccccc24)NC(=O)[C@H](CCCCN)NC(=O)[C@H](Cc2cnc[nH]2)NC(=O)[C@H]([C@@H](C)O)NC(=O)[C@H](CCCNC(=N)N)NC(=O)[C@H](CO)NC3=O)NC(=O)[C@H](CCCCN)NC(=O)[C@H](CC(=O)O)NC(=O)[C@H](CCCCN)NC(=O)[C@H](CC(=O)O)NC(=O)[C@@H]2CCCN2C1=O (H-DCLGFMRKCIPDKDKCCRPNLVCSRTHKWCKYVF-NH2; disulfide 2-17, 9-23, 16-30) | > 5
8 | CSCC[C@@H]1NC(=O)[C@H](Cc2ccccc2)NC(=O)CNC(=O)[C@H](CC(C)C)NC(=O)[C@@H](NC(=O)[C@@H](N)CC(=O)O)CSSC[C@@H]2NC(=O)[C@@H]3CSSC[C@@H](C(=O)N[C@@H](CCCCN)C(=O)N[C@@H](Cc4ccc(O)cc4)C(=O)N[C@H](C(=O)N[C@@H](Cc4ccccc4)C(N)=O)C(C)C)NC(=O)[C@H](Cc4c[nH]c5ccccc45)NC(=O)[C@H](CCCCN)NC(=O)[C@H](Cc4cnc[nH]4)NC(=O)[C@H]([C@@H](C)O)NC(=O)[C@H](CCCNC(=N)N)NC(=O)[C@H](CO)NC(=O)[C@H](CSSC[C@H](NC(=O)[C@H](CCCCN)NC(=O)[C@H](CCCNC(=N)N)NC1=O)C(=O)N[C@@H](Cc1ccc(O)cc1)C(=O)N1CCC[C@H]1C(=O)N[C@@H](CC(=O)O)C(=O)N[C@@H](CC(N)=O)C(=O)N[C@@H](CC(=O)O)C(=O)N[C@@H](CCCCN)C(=O)N3)NC(=O)[C@H](C(C)C)NC(=O)[C@H](CC(C)C)NC(=O)[C@H](CC(N)=O)NC(=O)[C@@H]1CCCN1C(=O)[C@H](CCCNC(=N)N)NC2=O (H-DCLGFMRKCYPDNDKCCRPNLVCSRTHKWCKYVF-NH2; disulfide 2-17, 9-23, 16-30) | > 5
